Screening data: PubChem BioAssay, Sanford-Burnham Center for Chemical Genomics
Diaphorase inh: counter-screen for diaphorase-based assays: diaphorase inhibitors and chemical oxidizers; AID 1217; inhibition, % at 20 µM; actives 0.69% (n = 190,000); diaphorase resazurin-to-resorufin fluorescence, NADH, 16 min; bacterial (C. kluyveri) enzyme, not human;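 active = primary screen inhibition at 20 µM above a set limit, cut at about 50% in these data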;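 note: plate controls were DMSO with full reaction for no effect and wells lacking NADH for full effect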
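Assay system: diaphorase enzyme from Clostridium kluyveri. Quantity: enzyme working solution with 0.14 U/mL diaphorase. Schedule: reaction incubation of 16 min at room temperature. Technique: resorufin fluorescence, excitation 544 nm, emission 590 nm. Controls: No-NADH positive control and DMSO neutral control.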
Diaph act CS: counter-screen for diaphorase-based assays: diaphorase activators and chemical reducers; actives 0.005% (n = 190,000); activation factor at 20 µM; Diaphorase/resazurin coupled assay, resorufin fluorescence, 16 min; hits give high values; 1 = vehicle wells, 0 = NADH-free wells; AID 1229;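 active = diaphorase activity raised at least twofold by the compound at 20 µM; inactive = activation factor below 2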
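Material: purified diaphorase enzyme from Clostridium kluyveri / Medium: HEPES pH 7.4 buffer with MgCl2 and Tween 20 / Schedule: enzyme reaction of 16 min at room temperature / Measured by: resorufin fluorescence, excitation 544 nm, emission 590 nm / Evaluation: rise in resorufin formation, marking diaphorase activation or chemical reduction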
G6PDH counter: counter-screen for G6PDH assay hits: L. mesenteroides G6PDH inhibition; Purified L. mesenteroides G6PDH, diaphorase/resazurin coupled fluorescence, 45 min; inhibition, % at 5 µM; actives 0.12% (n = 200,000); in the data active = inhibition above about 50%
HKDC1 inh: blocks human hexokinase HKDC1 activity. inhibition, % at 20 µM. AID 493160. actives 0.16% (n = 340,000). recombinant HKDC1, G6PDH/diaphorase resazurin coupled fluorescence;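 active = inhibition above about 35% when tested at 20 µM, limit read from the data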;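 note: plate controls were DMSO wells with enzyme for no effect and DMSO wells lacking enzyme for full effect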
Target sequence (Q2TB90 whole entry, looked up): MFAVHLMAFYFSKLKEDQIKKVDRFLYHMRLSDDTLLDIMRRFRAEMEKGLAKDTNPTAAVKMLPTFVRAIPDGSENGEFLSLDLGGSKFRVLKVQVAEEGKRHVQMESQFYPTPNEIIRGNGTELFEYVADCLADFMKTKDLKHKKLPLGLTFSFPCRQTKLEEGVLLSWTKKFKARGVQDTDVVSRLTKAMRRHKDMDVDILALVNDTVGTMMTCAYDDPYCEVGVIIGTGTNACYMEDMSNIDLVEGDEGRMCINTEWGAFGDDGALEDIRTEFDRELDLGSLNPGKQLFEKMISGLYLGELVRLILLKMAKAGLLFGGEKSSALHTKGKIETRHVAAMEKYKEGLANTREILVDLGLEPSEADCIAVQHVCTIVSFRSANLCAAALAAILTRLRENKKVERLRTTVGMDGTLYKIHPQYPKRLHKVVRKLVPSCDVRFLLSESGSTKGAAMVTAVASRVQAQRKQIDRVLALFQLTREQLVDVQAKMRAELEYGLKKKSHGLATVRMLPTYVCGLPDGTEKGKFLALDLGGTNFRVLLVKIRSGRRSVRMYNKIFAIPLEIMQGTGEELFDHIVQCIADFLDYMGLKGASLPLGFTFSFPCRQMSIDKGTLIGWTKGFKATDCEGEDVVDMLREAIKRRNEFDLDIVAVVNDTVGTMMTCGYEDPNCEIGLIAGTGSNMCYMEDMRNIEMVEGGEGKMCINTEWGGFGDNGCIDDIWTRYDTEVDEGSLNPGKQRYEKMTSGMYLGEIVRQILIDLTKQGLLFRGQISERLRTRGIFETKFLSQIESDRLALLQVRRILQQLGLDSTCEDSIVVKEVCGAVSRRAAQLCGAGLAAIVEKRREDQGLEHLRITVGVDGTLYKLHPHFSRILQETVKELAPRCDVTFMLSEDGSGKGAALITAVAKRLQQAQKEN
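Incubation: 90 min at room temperature in dark / Material: recombinant HKDC1 (HK5) hexokinase enzyme, produced in-house / Quantity: enzyme 5 µg/mL final / Compound: one dose of 20 µM, 1% DMSO / Reagent: glucose and ATP substrates / Buffer or medium: Tris pH 8.0 buffer with MgCl2, Tween-20, BSA, BME / Technique: resorufin fluorescence at 613 nm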
PfGluPho inh: PfG6PD (Plasmodium falciparum) enzyme inhibition | PfGluPho enzyme, NADPH resazurin-diaphorase fluorescence | inhibition, % at 20 µM | actives 0.78% (n = 350,000);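 active = inhibition reaching at least a set limit at 20 µM in the primary screen, cut at about 59% in these data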;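 note: 0% = DMSO wells with substrate and 100% = DMSO wells lacking glucose-6-phosphate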
Starred values were filed as active, the others as inactive; . = no result given. In the library only some 1.3% were active in any assay of this set; here they are far more common.

SMILES | Diaphorase inh | Diaph act CS | G6PDH counter | HKDC1 inh | PfGluPho inh
CCOC(=O)CNC(=O)CSc1nc(NCc2ccccc2)nc(N(C)C)n1 | 16 | 0.8 | -21 | -4 | 13
Cc1cc(Oc2ccc(OCC(N)=O)nn2)nc(Cl)n1 | 10 | 0.9 | 6 | -9 | -6
Fc1ccc(-[n+]2nc(Nc3ccccc3)sc2-c2c(Cl)cccc2Cl)cc1 | . | . | . | 2 | 64*
O=C(Nc1cccc(N=Cc2cc(Cl)cc(Br)c2O)c1)c1ccco1 | 40 | 0.6 | 9 | 15 | 14
O=C(CN1CCN(c2ccc(O)cc2)CC1)Nc1cc(S(=O)(=O)N2CCCCC2)ccc1Cl | 25 | 0.8 | -2 | 11 | 56
COC(=O)c1nnn(-c2nonc2N)c1-c1cccs1 | 8 | 0.9 | 11 | 3 | 15
NC(=O)CC1Nc2cccc3cccc(c23)NC1=O (centres undefined) | 56* | 0.4 | -19 | 0 | 34
O=C(COc1ccc(Cl)cc1Cl)Nn1c(=S)[nH]c2ncccc2c1=O | 50* | 0.5 | -22 | -22 | -23
O=C(O[C@@H]1OC2COC(=O)c3cc(O)c(O)c(O)c3-c3c(cc(O)c(O)c3O)C(=O)O[C@@H]([C@H]1O)[C@@H]2O)c1cc(O)c(O)c(O)c1 | 62* | 0.4 | 8 | 7 | 111*
Cc1ccc2cc(CCNC(=O)c3ccc(S(=O)(=O)N4CCOCC4)cc3)c(=O)[nH]c2c1 | . | . | . | 20 | 28
COc1ccc([C@H]2C=C3CN(C(=O)OC(C)(C)C)S(=O)(=O)[C@H]3C[C@H]2OC(=O)c2ccc(C(F)(F)F)cc2)cc1 | . | . | . | -7 | -6
O=C(Cc1ccc(Cl)cc1)Nc1ccc(N2CCCC2)cc1 | 1 | 1 | 14 | -5 | 3
Cc1nnc(Sc2cc(NCCCO)c([N+](=O)[O-])c3nonc23)s1 | 59* | 0.4 | 22 | 22 | 77*
COc1ccc2[nH]c(=O)c(CN(C(=O)COc3ccccc3)C(C)C)cc2c1 | 15 | 0.8 | 0 | 2 | 5
COc1ccccc1CNC(=O)COC(=O)C1CC1 | . | . | . | -9 | 3
O=C1c2ccccc2C(Nc2ccc(F)c(Cl)c2)N1Cc1ccco1 (centres undefined) | 17 | 0.8 | -10 | 10 | 7
Cc1ccc(O)c(C=Nc2ccc3[nH]ncc3c2)c1 | 61* | 0.4 | 34 | 2 | 37
O=C1S/C(=C\c2ccc(N3CCOCC3)o2)C(=O)N1Cc1ccc(F)cc1 | 26 | 0.7 | 18 | 15 | 60*
Clc1ccc(-c2nc3ncccn3c2Cl)cc1 | 3 | 1 | 6 | 2 | 10
COc1cc(OC)c(OC)cc1CN1CCN(S(=O)(=O)c2ccc(NC(C)=O)cc2)CC1 | 52* | 0.5 | 32 | 23 | -9
O=[N+]([O-])c1cc2c(cc1C=Nc1ccccc1)OCO2 | 53* | 0.5 | 6 | 17 | 87*
C[N+](C)(C)CCC(=O)N1C/C(=C/c2ccccc2)C(=O)/C(=C\c2ccccc2)C1 | . | . | . | 15 | 38
Cc1c(C(=O)O)c(C(=O)O)nc2ccc(N3CCOCC3)cc12 | 55* | 0.5 | 14 | . | .
C[C@@H]1CN([C@H](C)CO)C(=O)Cc2cc(NC(=O)CCC(F)(F)F)ccc2O[C@@H]1CN(C)C(=O)Nc1ccccc1 | . | . | . | 0 | 7
COc1ccc(/C=N/n2c(-c3n[nH]c4c3CCC4)n[nH]c2=S)cc1OC | 63* | 0.4 | 16 | 13 | 58
SMILES | Diaphorase inh | Diaph act CS | G6PDH counter | HKDC1 inh | PfGluPho inh
COc1ccc2c(c1)/C(=N/N1C(=O)c3ccccc3C1=O)C(=O)N2 | -13 | 1.1 | 8 | . | .
COc1ccc(/C=C/C(=O)NC(=S)NNC(=O)c2c(-c3ccccc3)noc2C)cc1 | -9 | 1.1 | -18 | -38 | -43
O=C(CNC(=O)c1ccccc1F)OCCOc1cccc(Cl)c1 | . | . | . | -3 | 2
Nc1nn2c(-c3ccccc3)cc(=O)[nH]c2c1N=Nc1ccc(O)cc1 | 54* | 0.5 | 24 | 11 | 1
COc1cccc(C(=O)NOCc2ccc(C)cc2)c1OC | . | . | . | -2 | -5
O=C(O)CCn1c(C(=O)O)cc2sccc21 | 9 | 0.9 | 8 | 4 | -3
CCCn1c(CNc2ccccc2O)nc2ccccc21 | 32 | 0.7 | 62* | 12 | 34
CC(=O)OCC1OC(n2cc(F)c(=O)[nH]c2=O)C(OC(C)=O)C1OC(C)=O (centres undefined) | . | . | . | 5 | 1
Cc1ccc(/C=N/Nc2nncc(-c3ccccc3)n2)o1 | 9 | 0.9 | -3 | 3 | -1
COc1ccc(OC)c(Nc2nc(=O)c3cccnc3s2)c1 | 65* | 0.3 | 28 | 8 | 57
COc1ccc(/C=C2\CCC(C3CCCC3)C2=O)cc1 (centres undefined) | . | . | . | 2 | 1
Cc1cccc(Cn2nnc3c2C(=O)c2ccccc2C3=O)c1 | 18 | 0.8 | 54* | 13 | -4
O=C(N=Nc1ccc(NOC(=O)c2ccccc2Br)cc1)c1ccccc1O | 65* | 0.4 | -2 | . | .
COc1cc(CN(C)Cc2ccccc2)cc(OC)c1O | 25 | 0.8 | 51* | 7 | 34
CC1(C)Oc2ccc(NC(=O)C3COc4ccccc4O3)cc2O1 (centres undefined) | 8 | 0.9 | 15 | -3 | 10
CC(=O)Sc1nc(-c2ccccc2)[nH]c1S(=O)(=O)c1ccc(C)cc1 | 36 | 0.6 | 15 | -3 | 65*
C#CCOCCOCCOCCNc1nc(N2CCN(C(=O)CCCCCCCCCCNC(=O)Cn3cc(C[C@@H](C)O)nn3)CC2)nc(N2CCN(C(=O)CCCCCCCCCCNC(=O)[C@H](CCCCN)n3cc(C[C@@H](C)CC)nn3)CC2)n1 | . | . | . | -9 | 58
CCNc1ccc(Br)cc(C(=O)/C=C/c2ccccc2Cl)c1=O | . | . | . | 20 | 41
COc1ccc(C2CC(=O)N3CN(c4ccc(C)c(Cl)c4)CSC3=C2C#N)cc1 (centres undefined) | 50* | 0.5 | 14 | 18 | 70*
COc1cccc(OC)c1OCCNCC1COc2ccccc2O1 (centres undefined) | . | . | . | 0 | 1
Cc1cc(C)c2nc(NNC(=O)c3cc(=O)c4ccccc4o3)sc2c1 | 67* | 0.3 | 16 | -19 | 19
CCN(CC)C(=O)CSc1nc2c(sc(=S)n2Cc2ccco2)c(=O)n1-c1ccccc1 | 51* | 0.5 | 1 | 1 | 11
O=c1c2c(nc3n1CCS3)c1cc(F)ccc1n2Cc1cc(=O)n2cc(Cl)ccc2n1 | . | . | . | 7 | 62*
C#CCOCCOCCOCCNc1nc(N2CCN(C(=O)C(Cc3cc4ccccc4[nH]3)n3cc(C(N)Cc4ccc(O)cc4)nn3)CC2)nc(N2CCN(C(=O)C(Cc3cc4ccccc4[nH]3)n3cc(C(N)Cc4ccc(O)cc4)nn3)CC2)n1 (centres undefined) | -103 | 2* | 7 | 2 | 32
CC(C)(C)C(=O)NC(=S)Nc1sc2c(c1C(N)=O)CCC2 | 50* | 0.5 | 0 | 5 | -2
SMILES | Diaphorase inh | Diaph act CS | G6PDH counter | HKDC1 inh | PfGluPho inh
C#CCOCCOCCOCCNc1nc(N2CCN(C(=O)CCCCCCCCCCNC(=O)Cn3cc(CCCCCN)nn3)CC2)nc(N2CCN(C(=O)CCCCCCCCCCNC(=O)[C@H]([C@@H](C)CC)n3cc(CCCCCN)nn3)CC2)n1 | . | . | . | -14 | 66*
NS(=O)(=O)c1ccc(Nc2nc(-c3ccc(F)cc3)cs2)cc1 | 18 | 0.8 | 2 | 15 | 16
C[C@@H]1O[C@@H](OC[C@H]2O[C@@H](Oc3c(-c4ccc(O)c(O)c4)oc4cc(O)cc(O)c4c3=O)[C@H](O)[C@@H](O)[C@@H]2O)[C@H](O)[C@H](O)[C@H]1O | 71* | 0.3 | 37 | 0 | -31
CC(=O)C1=C(c2ccc(Br)cc2)C(=O)c2ccccc2C1=O | 62* | 0.4 | 39 | 83* | 106*
CC(C)C[C@H](NC(=O)C1CCN(S(=O)(=O)c2ccccc2)CC1)C(=O)NCc1ccccn1 | . | . | . | -6 | -4
c1csc(-c2nn3c(Cn4nnc5ccccc54)nnc3s2)c1 | 8 | 0.9 | -7 | -4 | 53
Nc1ccc2ccc(O)cc2c1 | . | . | . | 15 | 32
